Test results reported in publication PMC11771645 (Journal of Clinical Pharmacology, 2024).
“Also recorded” adds a separate entry of the source. Read-outs that look alike come from different tables or passages of the source.

Columns and labels:
[1] = Phase 2 Friedreich's ataxia study, observed PK; assay type: in vivo; settings: human, plasma, oral, geometric mean; for AUC: AUC0‐8 h
Procedure, shortened: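 Phase 2 study in patients with Friedreich's ataxia, with repeated oral dosing of the test compound at 200 mg or 400 mg TID. Observed plasma Cmax and AUC0-8 h were summarised as geometric means on Day 1 and Day 91. These observed data served to verify the PBPK model, with simulated exposures judged accurate if within 1.5-fold of observed.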

Food-effect study = assay type: in vivo, human
CYP3A4 [2] = assay: In vitro CYP3A4 induction; assay type: in vitro ADME, human
CYP1A2 = assay: In vitro CYP1A2 induction; assay type: in vitro ADME, human
CYP3A4 [3] = biological target: CYP3A4 (Homo sapiens, UniProt P08684); assay: Reaction phenotyping studies; assay type: in vitro ADME
Sequence of CYP3A4 (Homo sapiens, UniProt P08684) (P08684 whole entry): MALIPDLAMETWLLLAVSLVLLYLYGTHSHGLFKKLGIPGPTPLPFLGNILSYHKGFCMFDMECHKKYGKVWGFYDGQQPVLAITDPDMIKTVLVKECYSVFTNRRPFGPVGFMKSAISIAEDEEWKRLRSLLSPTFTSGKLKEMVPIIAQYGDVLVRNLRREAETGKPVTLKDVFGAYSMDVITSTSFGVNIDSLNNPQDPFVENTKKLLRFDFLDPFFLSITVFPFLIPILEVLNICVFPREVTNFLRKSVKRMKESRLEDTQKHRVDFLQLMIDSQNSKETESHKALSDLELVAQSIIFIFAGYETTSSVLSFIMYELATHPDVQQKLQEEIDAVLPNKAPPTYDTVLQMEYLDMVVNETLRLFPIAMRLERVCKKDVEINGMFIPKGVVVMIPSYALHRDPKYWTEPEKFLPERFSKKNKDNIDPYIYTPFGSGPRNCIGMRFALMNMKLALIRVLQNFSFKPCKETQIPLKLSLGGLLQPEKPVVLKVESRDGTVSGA

[4] = Unbound fraction in plasma; assay type: in vitro ADME; settings: human
[5] = Clinical PK in healthy volunteer studies; assay type: in vivo, human
CYP3A4 [6] = settings: cited from earlier work
CYP3A4 [7] = settings: cited from earlier work; remark: listed apart in the source
[8] = oral dose, male subjects; cited from earlier work
CYP2C9 = settings: clinical doses; cited from earlier work
CYP2C19 = settings: clinical doses; cited from earlier work
[9] = test system: breast cancer resistance protein (BCRP); settings: clinical doses; cited from earlier work
[10] = patients with Friedreich's ataxia; cited from earlier work
[11] = 400 mg vatiquinone with 200 mg itraconazole
[12] = Observed, Vatiquinone + Itraconazole (5 days TID, 200 mg)
[13] = in the presence of itraconazole
[14] = 400 mg vatiquinone with 600 mg rifampicin
[15] = Observed, Vatiquinone + Rifampicin (14 days TID, 600 mg)

## CC(C)=CCC/C(C)=C/CC/C(C)=C/CC[C@@](C)(O)CCC1=C(C)C(=O)C(C)=C(C)C1=O [Vatiquinone, alpha‐tocotrienol quinone]
[1]; 200 mg, 200 mg TID, Day 1, patients with Friedreich's ataxia
  AUC: 1030 ng·h/mL
[1]; 200 mg, 200 mg TID, Day 91
  AUC: 1950 ng·h/mL
  Cmax: 689 ng/mL
[1]; 200 mg, 200 mg TID, Day 1
  Cmax: 466 ng/mL
[1]; 400 mg, 400 mg TID, Day 1, patients with Friedreich's ataxia
  AUC: 2430 ng·h/mL
[1]; 400 mg, 400 mg TID, Day 91
  AUC: 3490 ng·h/mL
  Cmax: 905 ng/mL
[1]; 400 mg, 400 mg TID, Day 1
  Cmax: 1020 ng/mL
Food-effect study
  AUC, low‐fat meals compared with fasted: 8 fold
CYP3A4 [2]; Scaled using rifampicin data
  CYP3A4 Indmax: 4.26
CYP3A4 [2]; human
  EC50: 3700 nM
CYP3A4 [2]; in vitro data
  CYP3A4 induction potential: borderline potential inducer
CYP1A2; In vitro study
  CYP1A2 Indmax: 2.61
CYP1A2; Scaled using omeprazole data
  CYP1A2 Indmax: 1.04
CYP1A2; human
  EC50: 1800 nM
CYP1A2; in vitro data
  CYP1A2 induction potential: borderline potential inducer
CYP3A4 [3]
  enzyme mediating vatiquinone metabolism: mainly mediated by CYP3A4
[4]
  fraction unbound: 0.022
[5]; Clinical study
  ka: 1.27 h⁻¹
  tlag: 3.67 h
[5]; healthy volunteer studies, from AUC0-inf in the absence of itraconazole
  CL/F (apparent oral clearance): 94.3 L/h
[5]; human, in vivo, oral
  half-life: ~9 h
CYP3A4 [6]; [11]
  increase in vatiquinone AUC0‐inf: ~2.9 fold
  increase in vatiquinone Cmax: approximately 3.5 fold
CYP3A4 [6]; [12]
  AUC0‐inf, geometric mean: 11,300 h•ng/mL
  Cmax, geometric mean: 3430 ng/mL
CYP3A4 [6]; [13]
  increase in vatiquinone AUC0‐inf: ~188%
  increase in vatiquinone Cmax: approximately 245%
CYP3A4 [7]; [14]
  decrease in vatiquinone AUC0‐inf: ~46%
  decrease in vatiquinone Cmax: approximately 36%
CYP3A4 [7]; [15]
  AUC0‐inf, geometric mean: 1830 ng·h/mL
  Cmax, geometric mean: 619 ng/mL
[8]
  mean cumulative recovery: 92.9%
  recovery of unchanged vatiquinone in feces: 6.77 % of dose
CYP2C9
  effect of vatiquinone on CYP2C9 substrate (tolbutamide) exposure: did not have a significant impact; also recorded: lack of a clinically relevant effect
CYP2C19
  effect of vatiquinone on CYP2C19 substrate (omeprazole) exposure: did not have a significant impact; also recorded: lack of a clinically relevant effect
[9]
  effect of vatiquinone on BCRP substrate (rosuvastatin) exposure: did not have a significant impact; also recorded: lack of a clinically relevant effect
[10]
  tolerability: well tolerated with no dose‐limiting toxicities
